Results on two molecules are retold here after ChEMBL document CHEMBL4270630.

Data set [1] relates to H3N2 subtype. Nature of the data set: Antiviral activity against Influenza A virus A/HK/7/87(H3N2) infected in MDCK cells after 3 days by MTS assay. The format is functional, organism-based. The conditions noted are these: A/Hong Kong/7/1987(H3N2), 72 h. A digest of the protocol: (§1)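 Semi-confluent MDCK cells were infected at an MOI of 0.0004 PFU/cell in Ultra-MDCK infection medium with 2 μg/mL TPCK-trypsin, together with compounds. After 3 days at 35 °C, CPE was scored by microscopy and confirmed by MTS formazan viability. EC50 is the concentration giving 50% inhibition of virus-induced CPE. Values are means of two to five independent tests.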
On the technique in general: Tetrazolium assays rely on reduction of a dye to a coloured formazan, in cell work by metabolically active cells.

Data set [2] is described as follows: Cytotoxicity against MDCK cells assessed as alteration in cell morphology after 3 days by microscopic method. The format is cell-based, Canis lupus familiaris. The note with it: dog. A digest of the protocol:
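Mock-infected MDCK cells were treated with compounds in parallel with the antiviral assay, 3 days at 35 °C. MCC is the concentration causing minimal change in cell morphology by microscopy. CC50 is the 50% cytotoxic concentration by MTS formazan viability assay.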

For data set [3], the system named is H3N2 subtype. Nature of the data set: Antiviral activity against Influenza A virus A/HK/7/87(H3N2) infected in MDCK cells assessed as reduction in virus-induced cytopathic effect after 3 days by microscopic method. The format is functional, organism-based. The note with it: A/Hong Kong/7/1987(H3N2), 72 h. A digest of the protocol:
as §1

Data set [4] concerns Influenza B virus. In words: Antiviral activity against Influenza B virus B/HK/05/72 infected in MDCK cells after 3 days by MTS assay. The format is functional, organism-based. The note with it: B/Hong Kong/05/1972, MDCK, 72 h. In outline: as §1
In data set [5] the test system is Influenza A virus. In words: Antiviral activity against Influenza A virus A/Virginia/ATCC3/2009(H1N1pdm) infected in MDCK cells after 3 days by MTS assay. The format is functional, organism-based, Influenza A virus (A/Virginia/03/2009(H1N1)). The note with it: 72 h. In outline: as §1
The subject of data set [6] is Influenza A virus. In words: Antiviral activity against Influenza A virus A/PR/8/34(H1N1) infected in MDCK cells assessed as reduction in virus-induced cytopathic effect after 3 days by microscopic method. The format is functional, organism-based, A/Puerto Rico/8/1934(H1N1). The note with it: Influenza A virus, A/Puerto Rico/8/1934(H1N1), MDCK, 72 h. A digest of the protocol:
as §1
On the technique in general: Cytopathic effects are the visible damage that an infection or toxin causes in cultured cells.

Data set [7] deals with Influenza A virus. In words: Antiviral activity against Influenza A virus A/PR/8/34(H1N1) infected in MDCK cells after 3 days by MTS assay. The format is functional, organism-based, A/Puerto Rico/8/1934(H1N1). The conditions noted are these: Influenza A virus, A/Puerto Rico/8/1934(H1N1), MDCK, 72 h. A digest of the protocol: as §1
For data set [8], the system named is Influenza A virus. In words: Antiviral activity against Influenza A virus A/Virginia/ATCC3/2009(H1N1pdm) infected in MDCK cells assessed as reduction in virus-induced cytopathic effect after 3 days by microscopic method. The format is functional, organism-based, Influenza A virus (A/Virginia/03/2009(H1N1)). The note with it: 72 h. In outline: as §1
Data set [9] concerns Influenza B virus. Nature of the data set: Antiviral activity against Influenza B virus B/HK/05/72 infected in MDCK cells assessed as reduction in virus-induced cytopathic effect after 3 days by microscopic method. The format is functional, organism-based. The note with it: B/Hong Kong/05/1972, MDCK, 72 h. In outline:
as §1

Data set [10] relates to Influenza A virus. Nature of the data set: Antiviral activity against Influenza A virus A/PR/8/34(H1N1) GFP-fused pseudotyped lentiviral particle expressing H1-HA/N1-NA infected in MDCK cells assessed as inhibition of pseudoparticle entry at 2 uM after 3 days by flow cytometry relative to control. The class given is functional. The conditions noted are these: A/Puerto Rico/8/1934(H1N1), 72 h. A digest of the protocol: (§2)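 MDCK cells were seeded at 7500/well and one day later were exposed to compounds plus GFP lentiviral pseudoparticles bearing A/PR/8/34 H1-HA and N1-NA, with HA0 activated by trypsin. After 3 days the cells were trypsinized, fixed in paraformaldehyde and analysed for GFP by flow cytometry. Entry inhibition was taken as the reduction in GFP signal. Data are the mean ± SEM of four independent experiments.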
A general note: Flow cytometry measures light scatter and fluorescence of single cells or particles in a stream.

Data set [11] can be described thus: (§3) Cytotoxicity against MDCK cells assessed as reduction in cell viability after 3 days by MTS assay. The class given is cell-based, Canis lupus familiaris. The conditions noted are these: dog, MDCK cells.
The subject of data set [12] is Influenza B virus. In words: Antiviral activity against Influenza B virus B/Ned/537/05 infected in MDCK cells assessed as reduction in virus-induced cytopathic effect after 3 days by microscopic method. The class given is functional, organism-based. The conditions noted are these: B/Ned/537/05, MDCK, 72 h. A digest of the protocol:
(§4)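 Semi-confluent MDCK cells were infected at an MOI of 0.0004 PFU/cell in Ultra-MDCK infection medium with 2 μg/mL TPCK-trypsin, together with compounds. After 3 days at 35 °C, CPE was scored by microscopy and confirmed by MTS formazan viability. Values are means of two to five independent tests.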

Data set [13] concerns Influenza A virus. In words: Antiviral activity against Influenza A virus A/PR/8/34(H1N1) GFP-fused pseudotyped lentiviral particle expressing H1-HA/N1-NA infected in MDCK cells assessed as inhibition of pseudoparticle entry at 10 uM after 3 days by flow cytometry relative to control. The class given is functional. The conditions noted are these: A/Puerto Rico/8/1934(H1N1), 72 h. In outline: as §2

Data set [14] concerns Influenza B virus. In words: Antiviral activity against Influenza B virus B/Ned/537/05 infected in MDCK cells after 3 days by MTS assay. The note with it: B/Ned/537/05, MDCK, 72 h. The class given is functional, organism-based. In outline:
as §4

A further data set relates to MDCK. Described as §3. The note with it: dog, mdck, 72 h. The class given is cell-based, Canis lupus familiaris.

In the case of `CCCCCCCCO[C@@H]1[C@@H](OCCCCCCCC)[C@@H](OC)O[C@H](COCCOCCOCCOCCOCc2cn([C@H]3C(=O)N[C@@H]4Cc5ccc(c(Cl)c5)Oc5cc6cc(c5O)Oc5ccc(cc5Cl)[C@@H](O[C@@H]5O[C@H](CO)[C@@H](O)[C@H](O)[C@H]5NC(C)=O)[C@H]5NC(=O)[C@H](NC(O)[C@@H]6NC(=O)[C@@H](NC4=O)c4cc(O)cc(c4)Oc4cc3ccc4O)c3ccc(O)c(c3)-c3c(O)cc(O)cc3[C@H](C(=O)O)NC5=O)nn2)[C@H]1OCc1ccc(OC)cc1` (stereo partly drawn), the EC50 in the data set on H3N2 subtype [1] was 1.2 µM; in the data set on H3N2 subtype [3], 1.8 µM; in the data set with Influenza B virus [4], more than 100 µM; in the data set with Influenza A virus [5], less than 0.8 µM; with Influenza A virus [6], 0.8 µM; in the data set with Influenza A virus [7] it was 1.2 µM. For the same molecule, the EC50 is 1.4 µM in the data set with Influenza A virus [8] and more than 100 µM in the data set on Influenza B virus [9]. Besides, the MCC at 72 h in data set [2] amounted to 20 µM. Further, the inhibition at 2 µM in the data set with Influenza A virus [10] came to 54%. In addition, the CC50 at 72 h in data set [11] was 11 µM.

Consider `CCCCCCCCCCOCc1cn(CCOCCOCCOCCOCc2cn([C@H]3C(=O)N[C@@H]4Cc5ccc(c(Cl)c5)Oc5cc6cc(c5O)Oc5ccc(cc5Cl)[C@@H](O[C@@H]5O[C@H](CO)[C@@H](O)[C@H](O)[C@H]5NC(C)=O)[C@H]5NC(=O)[C@H](NC(O)[C@@H]6NC(=O)[C@@H](NC4=O)c4cc(O)cc(c4)Oc4cc3ccc4O)c3ccc(O)c(c3)-c3c(O)cc(O)cc3[C@H](C(=O)O)NC5=O)nn2)nn1` (stereo partly drawn), for which the EC50 in the data set on H3N2 subtype [1] is 1.3 µM; with Influenza B virus [12] it was more than 100 µM; in the data set on H3N2 subtype [3], 1.6 µM; in the data set on Influenza A virus [5], 1.8 µM; in the data set on Influenza A virus [6], 1.6 µM; in the data set with Influenza A virus [7], 1.5 µM. Moreover, the EC50 is 1.8 µM in the data set on Influenza A virus [8] and less than 0.8 µM in the data set with Influenza B virus [14]. Besides, in [2], the MCC at 72 h is not below 20 µM. In the data set on Influenza A virus [13], the inhibition at 10 µM was 92%. The inhibition at 2 µM in the data set with Influenza A virus [10] came to 56%. Moreover, the CC50 in the data set with MDCK was not below 82 µM.

By EC50 is commonly meant the concentration giving half of the maximal effect. In general, inhibition refers to the change of the read-out against control, counted positive when it falls. A word on the CC50: it is the concentration at which the toxic effect on the cells reaches its halfway point.
